From PubChem
FGF22 binding = shifts melting point of recombinant human FGF22 | 340,000 tested, 1.5% active | activity (Tm shift, normalised), % at 9.99 µM | AID 651658 | recombinant FGF22 thermal shift, SYPRO orange fluorescence; percent of sucrose octasulfate shift, DMSO zero;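 active means mean Tm shift, scaled 0 neutral to 100 positive control, at about 1.3% or above, every replicate too, limit read from the data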
Statin myotox sup = suppressors of simvastatin-induced myotoxicity in C2C12 myotubes; ATP luminescence, 48 h; scaled: DMSO 0, geranylgeraniol control 100; rescue of ATP level, % at 7.49 µM; 330,000 tested, 0.78% active;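 active means mean ATP rescue above about 67%, or every replicate alone reaching that limit, limit read from the data, passing the limit was not always enough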;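 further: myotubes were challenged with 10 µM simvastatin during compound exposure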
SIRT5 block = sirtuin-5 (human) deacylase inhibition. Q9NXA8. Purified SirT5, succinyl-peptide AMC, trypsin-coupled fluorescence. inhibition, % at 15 µM. 330,000 tested, 1.1% active; in the data active means inhibition above about 15%
Ecoli rRNA inh = selective bacterial rRNA inhibition in E. coli. GFP signal change (wild-type ribosome), % (test concentration not listed). E. coli WT GFP vs humanized-ribosome RFP mutants, fluorescence, 24 h; stronger effect = lower value; DMSO median 0, no signal -100. 350,000 tested, 1.6% active;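 active means significant combined selectivity score with lowered wild-type GFP, culture density cut under 30%, mutant RFP and density less affected; inactive means any of these conditions unmet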
FN deposition inh = fibronectin deposition inhibition; AH1F fibroblasts, Alexa488-fibronectin deposition fluorescence, overnight; inhibition, % at 12.6 µM; 350,000 tested, 0.086% active; AID 743247;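 active means mean inhibition across replicates of 30% or more, regardless of how many single replicates reach that level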;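 further: positive control wells lacked labelled fibronectin entirely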
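Material: AH1F fibroblasts assembling fluorescent fibronectin matrix; amount: 10000 AH1F cells/well; medium: DMEM, 2% serum; reagent: Alexa488-fibronectin, 24 nM final in well; dosing: single compound dose, delivered by pin transfer; incubation: 1 h adhesion, overnight exposure; detection: fluorescence after three HBSS washes, excitation 485 nm, emission 525 nm; measure: fibronectin deposition inhibition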
E-selectin induc = induces E-selectin expression in human endothelial cells | 260,000 tested, 0.37% active | activation, % at 7.58 µM | P16581 | HUVEC E-selectin immunofluorescence imaging; normalized: neutral wells 0, TNF-alpha wells 100;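 active means mean E-selectin-positive cell signal at least 10% of the positive control, reached in at least 60% of replicates, without over 20% cell loss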
Target sequence (P16581 whole entry, looked up): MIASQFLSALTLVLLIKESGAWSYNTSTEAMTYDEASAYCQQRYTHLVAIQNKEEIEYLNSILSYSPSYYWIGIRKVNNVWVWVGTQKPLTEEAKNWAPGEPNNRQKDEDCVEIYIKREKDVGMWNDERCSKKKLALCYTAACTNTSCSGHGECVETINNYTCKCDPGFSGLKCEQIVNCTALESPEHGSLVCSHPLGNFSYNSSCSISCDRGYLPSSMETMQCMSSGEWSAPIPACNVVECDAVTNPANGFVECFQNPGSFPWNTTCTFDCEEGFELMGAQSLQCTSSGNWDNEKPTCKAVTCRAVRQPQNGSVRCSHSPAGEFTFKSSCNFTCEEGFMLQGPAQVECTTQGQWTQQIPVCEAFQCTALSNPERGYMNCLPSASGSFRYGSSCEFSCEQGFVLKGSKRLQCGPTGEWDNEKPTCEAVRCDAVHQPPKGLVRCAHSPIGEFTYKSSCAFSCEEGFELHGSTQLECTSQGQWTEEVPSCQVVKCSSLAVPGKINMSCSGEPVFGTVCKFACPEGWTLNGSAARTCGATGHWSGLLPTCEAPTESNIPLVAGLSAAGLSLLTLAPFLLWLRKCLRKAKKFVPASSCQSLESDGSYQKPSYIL
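Test system: HUVEC; input: 3,000 HUVEC/well; measured by: immunofluorescence imaging; read-out: % PE-positive cells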
* hit, by the source's call; . = no result given. In the library only some 4% were active in any assay of this set; here they are far more common.

SMILES	FGF22 binding	Statin myotox sup	SIRT5 block	Ecoli rRNA inh	FN deposition inh	E-selectin induc
CC(C)Cc1nnc(NS(=O)(=O)c2ccccc2)s1	-0.1	-3.8	0.1	-16.6*	-22.5	-0.2
O=C(NCc1ccc(F)cc1)[C@H]1[C@H](CO)[C@H]2Cn3c(cccc3=O)[C@@H]1N2Cc1cccnc1	-0.2	-1.4	5.0	2.8	.	0.0
c1ccc(CCCNc2ncnc3nc[nH]c23)cc1	-0.3	3.8	17.7*	-8.8	7.8	-0.3
CNC[C@H]1Oc2ccc(NS(=O)(=O)c3c(C)noc3C)cc2CC(=O)N([C@H](C)CO)C[C@H]1C	.	.	.	3.0	-9.9	-0.6
CCCC(=O)Nc1cc(C)c2c(=O)oc3ccccc3c2n1	-0.2	4.1	1.8	-9.6	-5.9	0.1
CCOc1[nH]n(-c2ccccc2)c(=O)c1C=Nc1ccc(Cl)cc1	.	119.6*	.	.	-0.3	.
C[C@H](CO)N1C[C@H](C)[C@@H](CN(C)C(=O)Nc2cccc3ccccc23)Oc2ccc(NC(=O)CCCN(C)C)cc2C1=O	-0.3	.	1.3	2.1	-15.7	3.8
C[C@H](CO)N1C[C@H](C)[C@H](CN(C)C(=O)Nc2ccccc2F)Oc2ncc(-c3ccccc3)cc2C1=O	-0.1	0.5	1.1	-2.7	-6.3	0.3
C[C@@H]1CN([C@@H](C)CO)C(=O)c2cccc(N(C)C)c2O[C@H]1CN(C)Cc1ccncc1	-0.4	-6.1	3.3	2.1	-1.4	-0.2
CN(C)CC(=O)N1[C@@H]2c3ccc(-c4ccccc4)c(=O)n3C[C@@H]2[C@@H](CO)[C@@H]1C(=O)NC1CCC1	0.1	0.5	-18.0	-1.4	.	-0.3
O=C(COc1ccc(S(=O)(=O)N2CCCC2)cc1)NCCC1=CCCCC1	-0.2	16.8	-3.1	-20.2*	.	.
COCC(=O)Nc1ccc2c(c1)[C@H]1C[C@H](CC(=O)N3CCOCC3)O[C@H](CO)[C@H]1O2	0.6	5.4	-0.4	1.4	-6.0	-0.3
COc1ccc2c(c1)N(C)C(=O)CC(c1ccccc1)=N2	.	107.7*	.	.	.	.
CC(C)n1c(=O)c2ccccc2n1Cc1cn(-c2ccccc2)nn1	0.0	-1.2	-12.8	-20.7	1.9	1.6
COc1ccccc1-c1nn(-c2ccccc2)cc1C(=O)N1CCc2ccccc2C1	-0.2	-0.5	5.4	-14.5	4.4	-1.0
O=C(C/C=N\OCc1ccc([N+](=O)[O-])cc1)Nc1ccc(Cl)cc1	0.0	.	-1.5	-40.5*	.	.
O=C(Nc1ccc2c(c1)OCCO2)C(c1ccnc2ccccc12)N1CCN(c2ccc(F)cc2)CC1 (centres undefined)	0.0	1.1	28.9*	0.4	4.0	0.0
Cc1ccc(C)c(NC(=O)CSc2c(C)n[nH]c2C)c1	0.1	10.8	1.4	-55.0*	7.2	2.9
CCNC(=O)OCc1cn(-c2ccccc2)nn1	43.6*	.	-2.8	8.4	-9.6	0.6
CCOC(=O)C1=C(C)NC(=O)NC1c1ccc(OC)c(CN2CCOCC2)c1 (centres undefined)	.	78.6*	.	.	.	.
Cc1ccc2c(Cl)c(C)c(N3CCCC3)nc2n1	0.2	.	4.5	-36.0*	11.8	-1.3
CC(NC(=O)Nc1ccc(O)cc1)(C(F)(F)F)C(F)(F)F	.	-1.3	.	.	.	.
CCNC(=O)C1(C)CCCN(Cc2cccc(Oc3ccccc3)c2)C1 (centres undefined)	.	0.9	.	.	.	.
CCN(CC)C(=O)CN(c1ccc(F)c(Cl)c1)S(C)(=O)=O	.	69.5*	.	.	.	.
COc1ccc(NC(=O)N[C@@H]2C=C[C@@H](CC(=O)NC3CCCCC3)O[C@@H]2CO)cc1	0.0	-14.3	4.1	-6.2	-11.9	-0.3
SMILES	FGF22 binding	Statin myotox sup	SIRT5 block	Ecoli rRNA inh	FN deposition inh	E-selectin induc
Cc1cc(OCCCCOc2ccc(S(N)(=O)=O)c(C)c2)ccc1S(N)(=O)=O	-0.1	-10.9	-3.6	-18.8*	5.3	0.3
O=C(O)C[C@H]1CC[C@H](NC(=O)CCN2CCCCC2)[C@@H](CO)O1	.	.	1.3	2.3	6.2	0.0
C=CCOC(=O)C1=C(C)N=C2SCCC(=O)N2C1c1cccs1 (centres undefined)	.	110.1*	.	.	.	.
C[C@@H]1CCCCO[C@@H](CN(C)CC2CC2)[C@H](C)CN([C@@H](C)CO)C(=O)c2cc(NC(=O)NC3CCCCC3)ccc2O1	-0.1	.	2.4	4.4	.	0.4
CCN(CC)C(=O)Cc1cn(C)c2ccccc12	43.2*	-5.7	1.0	-0.8	12.8	0.6
Cc1ccc(Nc2c(F)c(F)c(F)c(F)c2C(=O)O)cc1	0.2	.	6.0	-35.8	3.9	.
CNC[C@@H]1Oc2cc(-c3ccc(OC)cc3)ccc2S(=O)(=O)N([C@@H](C)CO)C[C@H]1C	.	.	.	1.3	5.4	-0.3
O=C(O)c1ccccc1SC1CC(=O)N(c2cccc3ccccc23)C1=O (centres undefined)	0.1	-10.2	0.7	1.3	1.7	3.9
C[C@H](CO)N1C[C@H](C)[C@H](CN(C)Cc2cccnc2)Oc2cc(C#CCN(C)C)ccc2S1(=O)=O	-0.2	-13.8	-3.9	1.5	3.0	0.1
CCCC#Cc1cnc2c(c1)C(=O)N([C@H](C)CO)C[C@@H](C)[C@H](CN(C)Cc1ccncc1)O2	-0.2	18.2	-1.1	1.0	-6.0	-0.5
Cc1noc(C)c1S(=O)(=O)Nc1ccc2c(c1)CC(=O)N([C@H](C)CO)C[C@H](C)[C@@H](CN(C)Cc1ccc(Cl)c(Cl)c1)O2	-0.6	133.8*	3.6	-3.8	9.3	0.0
COc1ccc(CN(C)C[C@H]2OCCCC[C@@H](C)Oc3ccc(NC(=O)Nc4c(C)noc4C)cc3C(=O)N([C@H](C)CO)C[C@@H]2C)cc1	0.5	.	3.0	2.1	.	-0.2
CCOc1ccc(NC(=O)CN2C(=O)COc3ccc(S(=O)(=O)N4CCCC4)cc32)cc1	-0.3	29.6	-0.3	-22.6*	-2.5	10.2
CC(C)N(Cc1nccn1C)C(=O)CCc1nnc(CCCc2ccccc2)o1	44.5*	.	0.6	13.2	12.5	.
COc1ccccc1C(=O)NC(=S)N1CCCc2ccccc21	0.0	-20.0	0.7	-5.9	.	.
C[C@H]1CN([C@@H](C)CO)C(=O)Cc2cc(NC(=O)NC3CCCCC3)ccc2O[C@H]1CN(C)S(=O)(=O)c1ccc(Cl)cc1	-0.4	-19.9	2.6	0.3	.	1.6
